Calls of active or inactive are those of the source. The calls are words filed in the database; no cut-off is given here.
Assays:
[1] = Antiproliferative activity against human HCT116 cells after 48 hrs by MTT assay; format: functional, cell-based; conditions: HCT-116, 48 h
In short: (§1)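 Human cancer cells (HCT-116, HepG2 or MGC-803) incubated with compound for 48 h. Viability read by MTT assay. IC50 taken from dose-response curves. Mean ± SD of three separate assays.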

HepG2 [2] = assay: Antiproliferative activity against human HepG2 cells after 48 hrs by MTT assay; format: functional, cell-based; conditions: HepG2, 48 h; in short: as §1
[3] = Antiproliferative activity against human MGC803 cells after 48 hrs by MTT assay; format: functional, cell-based; conditions: MGC-803, 48 h; in short: as §1
[4] = Cell cycle arrest in human MGC803 cells assessed as accumulation at G0/G1 phase at 10 uM after 24 hrs by propidium iodide staining based flow cytometric analysis (reference value: 77.59 %); format: functional; conditions: MGC-803
In short: (§2)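 MGC-803 cells were exposed for 24 h to 0 (untreated), 10, 20 or 40 µM. The percentage of cells in each cell-cycle phase was measured by flow cytometry. Values are mean ± SD of three independent experiments, with P compared to control.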

[5] = Cell cycle arrest in human MGC803 cells assessed as accumulation at S phase at 10 uM after 24 hrs by propidium iodide staining based flow cytometric analysis (reference value: 20.52 %); format: functional; conditions: MGC-803; in short: as §2
[6] = Cell cycle arrest in human MGC803 cells assessed as accumulation at G2/M phase at 10 uM after 24 hrs by propidium iodide staining based flow cytometric analysis (reference value: 1.89 %); format: functional; conditions: MGC-803; in short: as §2
[7] = Cell cycle arrest in human MGC803 cells assessed as accumulation at G0/G1 phase at 20 uM after 24 hrs by propidium iodide staining based flow cytometric analysis (reference value: 77.59 %); format: functional; conditions: MGC-803; in short: as §2
[8] = Cell cycle arrest in human MGC803 cells assessed as accumulation at S phase at 20 uM after 24 hrs by propidium iodide staining based flow cytometric analysis (reference value: 20.52 %); format: functional; conditions: MGC-803; in short: as §2
[9] = Cell cycle arrest in human MGC803 cells assessed as accumulation at G2/M phase at 20 uM after 24 hrs by propidium iodide staining based flow cytometric analysis (reference value: 1.89 %); format: functional; conditions: MGC-803; in short: as §2
[10] = Cell cycle arrest in human MGC803 cells assessed as accumulation at G0/G1 phase at 40 uM after 24 hrs by propidium iodide staining based flow cytometric analysis (reference value: 77.59 %); format: functional; conditions: MGC-803; in short: as §2
[11] = Cell cycle arrest in human MGC803 cells assessed as accumulation at S phase at 40 uM after 24 hrs by propidium iodide staining based flow cytometric analysis (reference value: 20.52 %); format: functional; conditions: MGC-803; in short: as §2
[12] = Cell cycle arrest in human MGC803 cells assessed as accumulation at G2/M phase at 40 uM after 24 hrs by propidium iodide staining based flow cytometric analysis (reference value: 1.89 %); format: functional; conditions: MGC-803; in short: as §2
[13] = Cell cycle arrest in human MGC803 cells assessed as accumulation at G2/M phase after 24 hrs by propidium iodide staining based flow cytometric analysis; format: functional; conditions: MGC-803; in short: as §2
[14] = Downregulation of cyclin A expression in human MGC803 cells after 24 hrs by Western blot analysis; format: functional, cell-based; conditions: MGC-803
In short: (§3)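 MGC-803 cells were incubated for 24 h at 0, 10, 20 or 40 µM. Levels of cyclin A, cyclin B, CDK1, cdc25c and p21 were detected by Western blot with specific antibodies, with P compared to 0 µM.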

[15] = Downregulation of cyclin B expression in human MGC803 cells after 24 hrs by Western blot analysis; format: functional, cell-based; conditions: MGC-803; in short: as §3
[16] = Downregulation of CDK1 expression in human MGC803 cells after 24 hrs by Western blot analysis; format: functional, cell-based; conditions: MGC-803; in short: as §3
[17] = Downregulation of CDK2 expression in human MGC803 cells at 10 to 40 uM after 24 hrs by Western blot analysis; format: functional, cell-based; conditions: MGC-803
[18] = Downregulation of cdc25c expression in human MGC803 cells at 10 to 40 uM after 24 hrs by Western blot analysis; format: functional, cell-based; conditions: MGC-803; in short: as §3
[19] = Upregulation of p21 expression in human MGC803 cells at 10 to 40 uM after 24 hrs by Western blot analysis; format: functional, cell-based; conditions: MGC-803; in short: as §3
Mus musculus [20] = assay: Toxicity in ICR mouse xenografted with human HepG2 cells assessed as body weight at 1 mg/kg, iv administered every 2 days measured on day 1 (reference value: 21 +/- 0.89 g); format: organism-based; conditions: in vivo, 48 h
Mus musculus [21] = assay: Toxicity in ICR mouse xenografted with human HepG2 cells assessed as body weight at 2 mg/kg, iv administered every 2 days measured on day 1 (reference value: 21 +/- 0.89 g); format: organism-based; conditions: in vivo, 48 h
Mus musculus [22] = assay: Toxicity in ICR mouse xenografted with human HepG2 cells assessed as body weight at 4 mg/kg, iv administered every 2 days measured on day 1 (reference value: 21 +/- 0.89 g); format: organism-based; conditions: in vivo, 48 h
Mus musculus [23] = assay: Toxicity in ICR mouse xenografted with HepG2 cells assessed as body weight at 1 mg/kg, iv administered every 2 days measured on day 14 (reference value: 30.10 +/- 2.39 g); format: organism-based; conditions: in vivo, 48 h
Mus musculus [24] = assay: Toxicity in ICR mouse xenografted with HepG2 cells assessed as body weight at 2 mg/kg, iv administered every 2 days measured on day 14 (reference value: 30.10 +/- 2.39 g); format: organism-based; conditions: in vivo, 48 h
Mus musculus [25] = assay: Toxicity in ICR mouse xenografted with HepG2 cells assessed as body weight at 4 mg/kg, iv administered every 2 days measured on day 14 (reference value: 30.10 +/- 2.39 g); format: organism-based; conditions: in vivo, 48 h
HepG2 [26] = assay: Antitumor activity against human HepG2 cells xenografted in ICR mouse assessed as tumor growth inhibition at 4 mg/kg, iv administered every 2 days measured after 14 days relative to control; format: functional; conditions: read-out: TGI
In short: (§4)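 HepG2 xenografts established in ICR mice, then randomized into four groups (n = 10 each). Compound given intravenously every two days; control group received vehicle at 0.4 mL/mouse. Tumors weighed after two weeks (day 14); inhibitory ratio calculated versus vehicle control. Body weights recorded on days 1 and 14.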

HepG2 [27] = assay: Antitumor activity against human HepG2 cells xenografted in ICR mouse assessed as tumor growth inhibition at 1 mg/kg, iv administered every 2 days measured after 14 days relative to control; format: functional; conditions: read-out: TGI; in short: as §4
HepG2 [28] = assay: Antitumor activity against human HepG2 cells xenografted in ICR mouse assessed as tumor growth inhibition at 2 mg/kg, iv administered every 2 days measured after 14 days relative to control; format: functional; conditions: read-out: TGI; in short: as §4
[29] = Cell cycle arrest in human MGC803 cells assessed as decrease in cell level at G1 phase after 24 hrs by propidium iodide staining based flow cytometric analysis; format: functional; conditions: MGC-803; in short: as §2
HepG2 [30] = assay: Antitumor activity against human HepG2 cells xenografted in iv dosed ICR mouse assessed as tumor retardation effect administered every 2 days measured after 14 days; format: functional, organism-based

SMILES: COc1cc([C@@H]2c3cc4c(cc3C[C@H]3COC(=O)[C@@H]32)OCO4)cc(OC)c1OCC(=O)Nc1cccc(Cl)c1
- IC50 [1]: 2.68 µM
- IC50 (HepG2 [2]): 2.97 µM
- IC50 [3]: 1.24 µM

SMILES: COc1cc([C@@H]2c3cc4c(cc3C[C@H]3COC(=O)[C@@H]32)OCO4)cc(OC)c1OCC(=O)Nc1ccccc1Cl
- IC50 [1]: > 10 µM
- IC50 (HepG2 [2]): > 10 µM
- IC50 [3]: > 10 µM

SMILES: COc1cc([C@@H]2c3cc4c(cc3C[C@H]3COC(=O)[C@@H]32)OCO4)cc(OC)c1OCC(=O)Nc1ccccc1C
- IC50 [1]: > 10 µM
- IC50 (HepG2 [2]): 7.8 µM
- IC50 [3]: 4.05 µM

SMILES: COc1cc([C@@H]2c3cc4c(cc3[C@@H](O[C@@H]3O[C@@H]5CO[C@@H](C)O[C@H]5[C@H](O)[C@H]3O)[C@H]3COC(=O)[C@H]23)OCO4)cc(OC)c1O [ETOPOSIDE]
- IC50 [1]: 1.7 µM
- IC50 (HepG2 [2]): 5.62 µM
- IC50 [3]: > 10 µM

SMILES: COc1cc([C@@H]2c3cc4c(cc3C[C@H]3COC(=O)[C@@H]32)OCO4)cc(OC)c1OCC(=O)Nc1ccccc1
- IC50 [1]: > 10 µM
- IC50 (HepG2 [2]): > 10 µM
- IC50 [3]: 2.54 µM

SMILES: COc1cc([C@@H]2c3cc4c(cc3C[C@H]3COC(=O)[C@@H]32)OCO4)cc(OC)c1OCC(=O)Nc1c(C)cccc1Cl
- IC50 [1]: > 10 µM
- IC50 (HepG2 [2]): > 10 µM
- IC50 [3]: 6.16 µM

SMILES: COc1cc([C@@H]2c3cc4c(cc3C[C@H]3COC(=O)[C@@H]32)OCO4)cc(OC)c1OCC(=O)Nc1ccccc1F
- IC50 [1]: 2.2 µM
- IC50 (HepG2 [2]): 1.08 µM
- IC50 [3]: 0.22 µM
- Activity [4]: 41.9%
- Activity [5]: 50.8%
- Activity [6]: 7.29%
- Activity [7]: 7.22%
- Activity [8]: 20.5%
- Activity [9]: 72.3%
- Activity [10]: 1.8%
- Activity [11]: 22.7%
- Activity [12]: 75.5%
- Activity [13]: Dose-dependent effect
- Activity [14]: Dose-dependent effect
- Activity [15]: Dose-dependent effect
- Activity [16]: Dose-dependent effect
- Activity [17]: inactive
- Activity [18]: Active
- Activity [19]: Active
- Activity (Mus musculus [20]): 20.82 g
- Activity (Mus musculus [21]): 20.91 g
- Activity (Mus musculus [22]): 21.3 g
- Activity (Mus musculus [23]): 29.09 g
- Activity (Mus musculus [24]): 28.36 g
- Activity (Mus musculus [25]): 27.2 g
- inhibition in vivo at 4 mg/kg (HepG2 [26]): 45.6%
- inhibition in vivo at 1 mg/kg (HepG2 [27]): 6.09%
- inhibition in vivo at 2 mg/kg (HepG2 [28]): 26.6%
- Activity [29]: Dose-dependent effect
- Activity (HepG2 [30]): Dose-dependent effect

SMILES: COc1cc([C@@H]2c3cc4c(cc3C[C@H]3COC(=O)[C@@H]32)OCO4)cc(OC)c1OCC(=O)Nc1ccccc1[N+](=O)[O-]
- IC50 [1]: > 10 µM
- IC50 (HepG2 [2]): > 10 µM
- IC50 [3]: > 10 µM

SMILES: COc1cc([C@@H]2c3cc4c(cc3C[C@H]3COC(=O)[C@@H]32)OCO4)cc(OC)c1OCC(=O)Nc1cccc([N+](=O)[O-])c1
- IC50 [1]: 3.2 µM
- IC50 (HepG2 [2]): > 10 µM
- IC50 [3]: 2.82 µM

SMILES: COc1cc([C@@H]2c3cc4c(cc3C[C@H]3COC(=O)[C@@H]32)OCO4)cc(OC)c1OCC(=O)Nc1cccc(F)c1
- IC50 [1]: > 10 µM
- IC50 (HepG2 [2]): > 10 µM
- IC50 [3]: > 10 µM

SMILES: COc1ccc(NC(=O)COc2c(OC)cc([C@@H]3c4cc5c(cc4C[C@H]4COC(=O)[C@@H]43)OCO5)cc2OC)cc1
- IC50 [1]: > 10 µM
- IC50 (HepG2 [2]): > 10 µM
- IC50 [3]: > 10 µM
